# ChEMBL document CHEMBL2203110, “Inhibition of HIV-1 capsid assembly: optimization of the antiviral potency by site selective modifications at N1, C2 and C16 of a 5-(5-furan-2-yl-pyrazol-1-yl)-1H-benzimidazole scaffold” (Bioorg Med Chem Lett, 2012)
# Legend:
# [1] = target: T1, Structural capsid protein (Human immunodeficiency virus 1, UniProt Q76129); assay: Inhibition of HIV1 capsid protein binding to fluorescein labeled 3-(5-(3-ethyl-5-(5-methylfuran-2-yl)-1H-pyrazol-1-yl)-1-((6-oxo-1,6-dihydropyridin-3-yl)methyl)-1H-benzo[d]imidazol-2-yl)-4-hydroxybenzoic acid after 15 mins by fluorescence polarization assay
# T1 sequence (Q76129 whole entry): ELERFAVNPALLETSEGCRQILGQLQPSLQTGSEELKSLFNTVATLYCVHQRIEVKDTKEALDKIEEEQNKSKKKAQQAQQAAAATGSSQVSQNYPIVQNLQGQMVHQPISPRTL
# Summary of the method: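 CA-NC protein (40 nM) mixed with 40 nM fluorescein probe plus serially diluted compounds in Tris pH 8.0, 100 mM NaCl, CHAPS, DTT buffer with 2% DMSO before mixing. 15 min incubation, then fluorescence polarization read. Wells without compound defined 0% displacement; probe-only wells defined 100%.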
# [2] = system: Human immunodeficiency virus 1; assay: Antiviral activity against HIV1; format: functional, organism-based
# Summary of the method: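 Cell-based HIV-1 replication assay. EC50 is the concentration that inhibits virus replication by 50%.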
# [3] = target: T1, Structural capsid protein; assay: Inhibition of HIV1 capsid protein assembly using 5'-fluorescein-labeled (TG)25 oligonucleotide after 2 hrs by fluorometry-based capsid disassembly assay
# Summary of the method: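 Biotin-(TG)25 oligonucleotide (25 nM, overnight) immobilized on neutravidin wells; CA-NC (2 µM) assembled with 100 nM 5'-fluorescein (TG)25 in Tris pH 8.0/NaCl/ZnSO4/CHAPS/BSA/DTT buffer, 2 h RT, washed. Serially diluted compounds (buffer + 0.125% DMSO) added 2 h RT; washes, SDS release, captured fluorescence read. Ten-point curves fitted; IC50 = concentration giving 50% disassembly.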
# [4] = Permeability of the compound across human Caco2 cells; format: ADME, cell-based; settings: Caco-2, read-out: permeability
# [5] = Half life in rat liver microsomes; format: ADME, Microsome
# [6] = Half life in human liver microsomes; format: ADME, Microsome
Structure (SMILES),IC50 [1] [nM],EC50 [2] [nM],IC50 [3] [nM],Papp [4] [×10⁻⁶ cm/s],half-life [5] [min],half-life [6] [min]
CCc1cc(-c2ccc(C)o2)n(-c2ccc3c(c2)nc(-c2cc(C(=O)O)ccc2O)n3Cc2ccc(=O)[nH]c2)n1,650,> 46000,56,–,–,–
CCc1cc(-c2ccc(C)o2)n(-c2ccc3c(c2)nc(-c2ccccc2O)n3Cc2ccc(=O)[nH]c2)n1,690,260,55,–,–,–
CCc1cc(-c2ccc(C)o2)n(-c2ccc3c(c2)nc(-c2cc(F)ccc2O)n3Cc2ccc(=O)[nH]c2)n1,–,260,41,–,–,–
CCc1cc(-c2ccc(C)o2)n(-c2ccc3c(c2)nc(-c2cc(C(=O)N(C)C)ccc2O)n3Cc2ccc(=O)[nH]c2)n1,44,590,49,–,–,–
CCc1cc(-c2ccc(C)o2)n(-c2ccc3c(c2)nc(-c2ccc(C(N)=O)cc2)n3Cc2cccnc2)n1,–,2600,360,–,–,–
CCc1cc(-c2ccc(C(F)(F)F)o2)n(-c2ccc3c(c2)nc(-c2cc(C(=O)N(C)C)ccc2O)n3Cc2ccc(=O)[nH]c2)n1,59,91,–,–,–,–
CCc1cc(-c2ccc(C)o2)n(-c2ccc3c(c2)nc(-c2cc(C(=O)N(C)C)ccc2O)n3Cc2ccc(OC)c(O)c2)n1,–,630,120,–,–,–
CCc1cc(-c2ccc(C)o2)n(-c2ccc3c(c2)nc(-c2ccc(C(N)=O)cc2)n3Cc2ccc(=O)[nH]c2)n1,–,13000,170,–,–,–
CCc1cc(-c2ccc(C)o2)n(-c2ccc3c(c2)nc(-c2ccc(C(N)=O)cc2)n3CC2CC2)n1,–,3500,1000,–,–,–
CCc1cc(-c2ccc(C)o2)n(-c2ccc3c(c2)nc(-c2ccccc2O)n3Cc2ccc(OC)c(O)c2)n1,–,6400,410,–,–,–
CCc1cc(-c2ccc(C(F)(F)F)o2)n(-c2ccc3c(c2)nc(-c2cc(C(=O)N4CCCC4)ccc2O)n3Cc2ccc(=O)[nH]c2)n1,61,62,–,0.19,45,30
CCc1cc(-c2ccc(C)o2)n(-c2ccc3c(c2)nc(-c2ccc(C(N)=O)cc2)n3Cc2ccc(OC)c(O)c2)n1,–,640,790,–,–,–
Cc1cc(-c2ccco2)n(-c2ccc3c(c2)nc(COc2ccc(C(=N)N)cc2)n3C)n1,–,28000,6000,–,–,–
CCc1cc(-c2ccc(C)o2)n(-c2ccc3c(c2)nc(-c2ccc(C(N)=O)cc2)n3Cc2ccc(OC)nc2)n1,–,3500,830,–,–,–
CCc1cc(-c2ccc(C)o2)n(-c2ccc3c(c2)nc(-c2cc(F)ccc2O)n3Cc2ccc(OC)c(O)c2)n1,–,10000,280,–,–,–
CCc1cc(-c2ccc(C(F)(F)F)o2)n(-c2ccc3c(c2)nc(-c2cc(C(=O)N4CCCC4)ccc2O)n3Cc2c[nH]c(=O)c(C)c2)n1,38,28,–,6.8,25,11
CCc1cc(-c2ccc(C)o2)n(-c2ccc3c(c2)nc(-c2cc(C(=O)O)ccc2O)n3Cc2ccc(OC)c(O)c2)n1,550,6100,88,–,–,–
CCc1cc(-c2ccc(C(F)(F)F)o2)n(-c2ccc3c(c2)nc(-c2cc(C(=O)N4CCCC4)ccc2O)n3Cc2cc(C)c(=O)n(C)c2)n1,67,27,–,7.2,18,10
